Experimental data reported in ChEMBL document CHEMBL4043093, “2-Oxo-3, 4-dihydropyrimido[4, 5-d]pyrimidinyl derivatives as new irreversible pan fibroblast growth factor receptor (FGFR) inhibitors” (Eur J Med Chem, 2017).

Assays:
[1] = biological target: Mitogen-activated protein kinase 8 (Homo sapiens) (UniProt P45983); assay: Inhibition of wild-type human full length JNK1 (M1 to Q384 residues) expressed in HEK293 cells assessed as residual activity at 1000 nM after 30 mins by Kinomescan method relative to control; type: cell-based
Procedure, shortened: (§1)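 Single-concentration screen at 1 µM across a 456-kinase KINOMEscan panel. The read-out is Percent Control for each kinase.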

[2] = biological target: Megakaryocyte-associated tyrosine-protein kinase (Homo sapiens) (UniProt P42679); assay: Inhibition of wild-type human full length CTK (M43 to P508 residues) expressed in HEK293 cells assessed as residual activity at 1000 nM after 30 mins by Kinomescan method relative to control; type: cell-based; procedure, shortened: as §1
[3] = biological target: Phosphatidylinositol 4,5-bisphosphate 3-kinase catalytic subunit delta isoform (Homo sapiens) (UniProt O00329); assay: Inhibition of wild-type human partial length PIK3CD (R108 to Q1044 residues) expressed in HEK293 cells assessed as residual activity at 1000 nM after 30 mins by Kinomescan method relative to control; type: cell-based
[4] = biological target: Focal adhesion kinase 1 (Homo sapiens) (UniProt Q05397); assay: Inhibition of wild-type human partial length FAK (D402 to R696 residues) expressed in Escherichia coli BL21 assessed as residual activity at 1000 nM after 30 mins by Kinomescan method relative to control
[5] = test system: Phosphatidylinositol 4,5-bisphosphate 3-kinase catalytic subunit alpha isoform (Homo sapiens), P42336 [I800L]; assay: Inhibition of human partial length PIK3CA I800L mutant (R108 to N1068 residues) expressed in HEK293 cells assessed as residual activity at 1000 nM after 30 mins by Kinomescan method relative to control; type: cell-based
Procedure, shortened: (§2)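 Single-point screen at a fixed 1 µM, run within a 456-kinase DiscoveRx KINOMEscan panel. Each kinase's read-out is Percent Control, i.e. signal relative to a control without compound. Hits were scored by a Percent Control < 35 cut-off, and an S(35) selectivity score was calculated across the non-mutant kinases.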

[6] = biological target: Atypical kinase COQ8B, mitochondrial (Homo sapiens) (UniProt Q96D53); assay: Inhibition of wild-type human full length ADCK4 (M1 to S544 residues) expressed in Escherichia coli BL21 assessed as residual activity at 1000 nM after 30 mins by Kinomescan method relative to control; procedure, shortened: as §2
Atypical kinase COQ8B, mitochondrial (Homo sapiens), sequence (Q96D53 whole entry, the tested form may be a part): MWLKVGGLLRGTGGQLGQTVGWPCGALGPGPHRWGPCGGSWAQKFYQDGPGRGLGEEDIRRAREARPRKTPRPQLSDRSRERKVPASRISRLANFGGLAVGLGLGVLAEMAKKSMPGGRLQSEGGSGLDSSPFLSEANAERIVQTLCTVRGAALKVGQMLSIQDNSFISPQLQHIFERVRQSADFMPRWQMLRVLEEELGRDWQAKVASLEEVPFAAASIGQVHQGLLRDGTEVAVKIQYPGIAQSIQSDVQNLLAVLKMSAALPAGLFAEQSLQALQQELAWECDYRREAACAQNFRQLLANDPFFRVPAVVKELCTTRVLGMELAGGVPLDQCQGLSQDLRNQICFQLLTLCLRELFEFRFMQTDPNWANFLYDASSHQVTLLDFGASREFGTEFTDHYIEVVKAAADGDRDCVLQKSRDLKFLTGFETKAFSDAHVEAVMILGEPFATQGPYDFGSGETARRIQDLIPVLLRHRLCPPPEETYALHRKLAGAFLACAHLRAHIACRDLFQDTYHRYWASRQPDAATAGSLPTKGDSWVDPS

[7] = biological target: Ribosomal protein S6 kinase alpha-6 (Homo sapiens) (UniProt Q9UK32); assay: Inhibition of wild-type human partial length C-terminal RSK4 kinase domain 2 (I401 to Y711 residues) expressed in Escherichia coli BL21 assessed as residual activity at 1000 nM after 30 mins by Kinomescan method relative to control
[8] = biological target: Non-receptor tyrosine-protein kinase TYK2 (Homo sapiens) (UniProt P29597); assay: Inhibition of wild-type human partial length TYK2 JH2 pseudokinase domain (G556 to D888 residues) expressed in HEK293 cells assessed as residual activity at 1000 nM after 30 mins by Kinomescan method relative to control; type: cell-based
Non-receptor tyrosine-protein kinase TYK2 (Homo sapiens), sequence (P29597 whole entry, the tested form may be a part): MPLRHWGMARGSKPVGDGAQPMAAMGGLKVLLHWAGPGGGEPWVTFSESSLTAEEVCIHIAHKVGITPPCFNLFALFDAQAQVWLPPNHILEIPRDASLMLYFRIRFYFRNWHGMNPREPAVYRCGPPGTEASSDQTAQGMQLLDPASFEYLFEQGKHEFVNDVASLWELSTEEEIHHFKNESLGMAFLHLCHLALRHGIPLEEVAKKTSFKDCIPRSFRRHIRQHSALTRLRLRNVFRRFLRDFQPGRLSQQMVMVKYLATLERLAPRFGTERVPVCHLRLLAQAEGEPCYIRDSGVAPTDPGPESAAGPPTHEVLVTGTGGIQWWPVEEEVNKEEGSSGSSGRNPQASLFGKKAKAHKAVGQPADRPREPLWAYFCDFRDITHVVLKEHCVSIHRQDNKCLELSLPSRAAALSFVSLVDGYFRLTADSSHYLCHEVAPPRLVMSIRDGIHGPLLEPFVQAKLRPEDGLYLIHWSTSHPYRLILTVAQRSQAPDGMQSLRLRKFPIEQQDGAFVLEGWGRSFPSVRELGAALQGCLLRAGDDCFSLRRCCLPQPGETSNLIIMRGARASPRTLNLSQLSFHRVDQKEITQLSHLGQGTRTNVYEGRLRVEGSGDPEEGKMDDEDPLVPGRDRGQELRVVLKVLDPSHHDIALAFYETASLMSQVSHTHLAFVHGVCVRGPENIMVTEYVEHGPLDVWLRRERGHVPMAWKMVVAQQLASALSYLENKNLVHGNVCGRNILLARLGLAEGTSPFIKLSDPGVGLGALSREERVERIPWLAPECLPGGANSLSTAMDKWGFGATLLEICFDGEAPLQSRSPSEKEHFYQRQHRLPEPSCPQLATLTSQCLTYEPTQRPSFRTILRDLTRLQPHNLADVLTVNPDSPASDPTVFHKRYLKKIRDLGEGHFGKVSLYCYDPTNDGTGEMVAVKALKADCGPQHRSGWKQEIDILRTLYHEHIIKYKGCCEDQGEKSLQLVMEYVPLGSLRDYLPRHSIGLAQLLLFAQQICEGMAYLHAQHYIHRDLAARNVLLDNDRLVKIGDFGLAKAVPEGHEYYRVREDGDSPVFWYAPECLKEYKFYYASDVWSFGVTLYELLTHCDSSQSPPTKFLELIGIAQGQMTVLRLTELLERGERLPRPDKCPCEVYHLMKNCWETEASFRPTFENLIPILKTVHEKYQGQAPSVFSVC

[9] = test system: ALK tyrosine kinase receptor (Homo sapiens), Q9UM73 [C1156Y]; assay: Inhibition of wild-type human partial length ALK C1156Y mutant (I1088 to E1409 residues) expressed in HEK293 cells assessed as residual activity at 1000 nM after 30 mins by Kinomescan method relative to control; type: cell-based
[10] = biological target: Homeodomain-interacting protein kinase 3 (Homo sapiens) (UniProt Q9H422); assay: Inhibition of wild-type human partial length HIPK3 (M153 to N562 residues) expressed in HEK293 cells assessed as residual activity at 1000 nM after 30 mins by Kinomescan method relative to control; type: cell-based
[11] = test system: Phosphatidylinositol 4,5-bisphosphate 3-kinase catalytic subunit alpha isoform (Homo sapiens), P42336 [M1043I]; assay: Inhibition of human partial length PIK3CA M1043I mutant (R108 to N1068 residues) expressed in HEK293 cells assessed as residual activity at 1000 nM after 30 mins by Kinomescan method relative to control; type: cell-based; procedure, shortened: as §2
Phosphatidylinositol 4,5-bisphosphate 3-kinase catalytic subunit alpha isoform (Homo sapiens), P42336 [M1043I], sequence (P42336 whole entry M1043I, the tested form may be a part, canonical isoform): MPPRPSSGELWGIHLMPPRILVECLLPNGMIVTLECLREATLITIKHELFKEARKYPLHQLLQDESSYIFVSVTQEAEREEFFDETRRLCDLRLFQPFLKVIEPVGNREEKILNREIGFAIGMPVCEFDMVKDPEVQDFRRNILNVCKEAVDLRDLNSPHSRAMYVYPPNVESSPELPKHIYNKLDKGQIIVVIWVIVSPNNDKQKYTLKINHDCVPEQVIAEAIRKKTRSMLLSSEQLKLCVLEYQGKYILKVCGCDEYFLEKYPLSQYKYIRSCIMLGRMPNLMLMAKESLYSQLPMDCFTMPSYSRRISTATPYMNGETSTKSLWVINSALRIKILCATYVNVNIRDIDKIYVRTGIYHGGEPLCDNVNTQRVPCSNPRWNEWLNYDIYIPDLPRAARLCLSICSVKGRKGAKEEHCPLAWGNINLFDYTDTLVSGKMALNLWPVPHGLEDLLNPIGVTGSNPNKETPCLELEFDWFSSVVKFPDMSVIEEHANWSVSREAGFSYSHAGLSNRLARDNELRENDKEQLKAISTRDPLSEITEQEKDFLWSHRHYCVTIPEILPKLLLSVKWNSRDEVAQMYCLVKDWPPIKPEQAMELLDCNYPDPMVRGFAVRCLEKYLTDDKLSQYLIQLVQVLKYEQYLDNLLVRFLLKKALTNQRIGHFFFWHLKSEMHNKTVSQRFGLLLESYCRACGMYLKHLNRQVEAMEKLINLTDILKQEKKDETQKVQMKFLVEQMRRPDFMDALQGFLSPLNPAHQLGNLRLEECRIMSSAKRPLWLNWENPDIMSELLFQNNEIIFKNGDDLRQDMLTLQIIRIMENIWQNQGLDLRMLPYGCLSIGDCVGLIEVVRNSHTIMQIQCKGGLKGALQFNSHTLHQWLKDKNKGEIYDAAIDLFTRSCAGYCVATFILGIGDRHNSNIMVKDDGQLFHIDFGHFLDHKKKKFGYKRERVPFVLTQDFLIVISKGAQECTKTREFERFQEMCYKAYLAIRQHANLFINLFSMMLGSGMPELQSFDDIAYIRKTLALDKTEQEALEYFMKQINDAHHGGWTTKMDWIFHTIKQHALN

[12] = biological target: Mitogen-activated protein kinase kinase kinase 2 (Homo sapiens) (UniProt Q9Y2U5); assay: Inhibition of wild-type human partial length MAP3K2 (S315 to H619 residues) expressed in HEK293 cells assessed as residual activity at 1000 nM after 30 mins by Kinomescan method relative to control; type: cell-based
[13] = biological target: Casein kinase I isoform epsilon (Homo sapiens) (UniProt P49674); assay: Inhibition of wild-type human full length CSNK1E (M1 to K416 residues) expressed in Escherichia coli BL21 assessed as residual activity at 1000 nM after 30 mins by Kinomescan method relative to control; procedure, shortened: as §2
Casein kinase I isoform epsilon (Homo sapiens), sequence (P49674 whole entry, looked up, the tested form may be a part, canonical isoform): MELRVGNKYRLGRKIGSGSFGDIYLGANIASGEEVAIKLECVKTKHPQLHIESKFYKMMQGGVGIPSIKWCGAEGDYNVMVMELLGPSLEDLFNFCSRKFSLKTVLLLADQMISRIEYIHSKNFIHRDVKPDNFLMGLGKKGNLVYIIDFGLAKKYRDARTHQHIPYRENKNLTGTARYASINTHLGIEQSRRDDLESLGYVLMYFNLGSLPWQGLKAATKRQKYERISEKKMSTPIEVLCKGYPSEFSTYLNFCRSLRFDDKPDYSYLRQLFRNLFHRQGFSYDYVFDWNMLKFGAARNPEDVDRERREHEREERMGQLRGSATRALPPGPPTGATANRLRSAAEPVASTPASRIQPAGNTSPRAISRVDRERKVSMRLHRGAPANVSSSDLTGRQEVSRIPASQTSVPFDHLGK

[14] = biological target: Tyrosine-protein kinase JAK1 (Homo sapiens) (UniProt P23458); assay: Inhibition of wild-type human partial length JAK1 JH2 pseudokinase domain (R537 to D855 residues) expressed in HEK293 cells assessed as residual activity at 1000 nM after 30 mins by Kinomescan method relative to control; type: cell-based
[15] = biological target: NUAK family SNF1-like kinase 1 (Homo sapiens) (UniProt O60285); assay: Inhibition of wild-type human partial length ARK5 (E25 to I332 residues) expressed in Escherichia coli BL21 assessed as residual activity at 1000 nM after 30 mins by Kinomescan method relative to control
NUAK family SNF1-like kinase 1 (Homo sapiens), sequence (O60285 whole entry, the tested form may be a part): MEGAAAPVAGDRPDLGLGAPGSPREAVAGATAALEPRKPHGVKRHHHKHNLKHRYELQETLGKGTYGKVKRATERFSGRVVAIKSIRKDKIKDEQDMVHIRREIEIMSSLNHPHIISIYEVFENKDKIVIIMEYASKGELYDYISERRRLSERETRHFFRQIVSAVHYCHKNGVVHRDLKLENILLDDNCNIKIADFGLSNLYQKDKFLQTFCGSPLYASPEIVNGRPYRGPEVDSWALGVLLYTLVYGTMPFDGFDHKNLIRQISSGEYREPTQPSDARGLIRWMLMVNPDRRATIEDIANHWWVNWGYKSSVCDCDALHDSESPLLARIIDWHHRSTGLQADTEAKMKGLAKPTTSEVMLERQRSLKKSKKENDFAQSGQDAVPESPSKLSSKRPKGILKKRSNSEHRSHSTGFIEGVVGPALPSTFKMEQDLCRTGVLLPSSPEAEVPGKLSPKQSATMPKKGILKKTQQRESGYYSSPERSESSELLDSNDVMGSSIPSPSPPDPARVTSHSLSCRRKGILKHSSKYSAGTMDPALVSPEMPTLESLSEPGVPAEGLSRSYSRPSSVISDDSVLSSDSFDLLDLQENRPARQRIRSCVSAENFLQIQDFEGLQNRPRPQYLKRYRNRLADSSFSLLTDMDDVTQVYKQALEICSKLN

[16] = biological target: Serine/threonine-protein kinase Nek5 (Homo sapiens) (UniProt Q6P3R8); assay: Inhibition of wild-type human partial length NEK5 (M1 to M279 residues) expressed in Escherichia coli BL21 assessed as residual activity at 1000 nM after 30 mins by Kinomescan method relative to control
[17] = biological target: Dual specificity protein kinase CLK1 (Homo sapiens) (UniProt P49759); assay: Inhibition of wild-type human full length CLK1 (M1 to I484 residues) expressed in Escherichia coli BL21 assessed as residual activity at 1000 nM after 30 mins by Kinomescan method relative to control; procedure, shortened: as §2
[18] = test system: Mast/stem cell growth factor receptor Kit (Homo sapiens), P10721 [V559D,T670I]; assay: Inhibition of human partial length KIT V559D/T670I double mutant (Y545 to D952 residues) expressed in Escherichia coli BL21 assessed as residual activity at 1000 nM after 30 mins by Kinomescan method relative to control
Procedure, shortened: (§3)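 KINOMEscan binding panel of 456 kinases, with the test compound at a single concentration of 1 µM. Read-out is Percent Control.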

[19] = test system: Phosphatidylinositol 4,5-bisphosphate 3-kinase catalytic subunit alpha isoform (Homo sapiens), P42336 [E545A]; assay: Inhibition of human partial length PIK3CA E545A mutant (R108 to N1068 residues) expressed in HEK293 cells assessed as residual activity at 1000 nM after 30 mins by Kinomescan method relative to control; type: cell-based; procedure, shortened: as §3
Phosphatidylinositol 4,5-bisphosphate 3-kinase catalytic subunit alpha isoform (Homo sapiens), P42336 [E545A], sequence (P42336 whole entry E545A, the tested form may be a part, canonical isoform): as the sequence (P42336 whole entry M1043I, the tested form may be a part, canonical isoform) above, with E545A, I1043M counted along it

[20] = biological target: Tyrosine-protein kinase ABL1 (Homo sapiens) (UniProt P00519); assay: Inhibition of wild-type human non-phosphorylated ABL1 (S229 to K512 residues) expressed in HEK293 cells assessed as residual activity at 1000 nM after 30 mins by Kinomescan method relative to control; type: cell-based

Q: Which results are given for `COc1cc(OC)c(Cl)c(N2Cc3cnc(Nc4ccc(F)cc4)nc3N(C3CCN(C(=O)/C=C/CN(C)C)CC3)C2=O)c1Cl`?
A: Activity [1]: 87%; Activity [2]: 100%; Activity [3]: 93%; Activity [4]: 78%; Activity [5]: 83%; Activity [6]: 94%; Activity [7]: 94%; Activity [8]: 95%; Activity [9]: 68%; Activity [10]: 100%; Activity [11]: 95%; Activity [12]: 0.8%; Activity [13]: 100%; Activity [14]: 97%; Activity [15]: 100%; Activity [16]: 14%; Activity [17]: 100%; Activity [18]: 82%; Activity [19]: 90%; Activity [20]: 32%
